# Only some compounds are listed: those with a hit (about 2.1% of all), similar ones and a draw of the others.
# RanGTP-Impb inh: disruptors of Ran-importin-beta complex formation – biochemical, FRET, CFP-Ran, YFP-importin-beta, homogeneous, primary screen; cell-free CFP-Ran/YFP-importin-beta FRET ratio; inhibition, % (concentration not given with the values); 1.1% of 300,000 active; AID 2216;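 active = more than half of the replicate wells show a fall in the fluorescence ratio signal beyond about 16%, limit read from the data, passing the limit was not always enough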;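 note: 0% = DMSO wells and 100% = Ran loaded with GDP instead of GTP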
# Tb hexokinase: T. brucei hexokinase 1 inhibition; recombinant TbHK1, G6PDH-coupled NADH A340; inhibition, % at 10 µM; 0.11% of 220,000 active; AID 1430;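 active = inhibition of 50% or more in the single-dose primary screen; inactive = inhibition below 50%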
# Hck Nef HTS: inhibitors of human Hck kinase activated by Nef; P08631; Recombinant Hck-YEEI plus Nef, Z-Lyte FRET kinase assay; inhibition, % at 20 µM; 0.68% of 220,000 active; AID 463187;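 active = Hck-Nef kinase inhibition above about 50%, limit read from the data; inactive = inhibition below that limit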;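 note: 0% = DMSO with Hck plus Nef and 100% = Hck alone without Nef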
# Runt-CBFb FRET: Runt domain-CBFb interaction inhibition; Q01196+Q13951; Cerulean-Runt/Venus-CBFb FRET ratio 530/480, 1 h; inhibition, % at 20 µM; 0.46% of 220,000 active;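 active = inhibition over about 50% at 20 µM in the single-dose screen, limit read from the data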;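 note: 0% = DMSO wells and 100% = excess unlabeled CBFb competitor control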
#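 Assay system: Cerulean-tagged RUNX1 Runt domain (FRET donor) fusion protein / Amount: 100 nM each of Venus-CBFb and Cerulean-Runt domain / Medium: Tris buffer pH 7.5 with salts and BSA / Also added: Venus-CBFb 100 nM / Schedule: 1 h complex formation plus 1 h compound treatment, room temperature / Signal: FRET fluorescence / Read-out: loss of energy transfer signal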
# p97 inhibitor: blocks human p97 ATPase activity; recombinant p97 ATPase, Kinase-Glo ATP luminescence, 3 h; 0.42% of 220,000 active; P55072; inhibition, % at 8 µM; in the data active = inhibition above about 15%;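 note: 0% = DMSO vehicle and 100% = wells lacking enzyme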
# Runt-SMMHC FRET: blocks binding of human RUNX1 Runt domain to CBFb-SMMHC; Cerulean-Runt/Venus-CBFb-SMMHC FRET ratio 530/480, 1 h; Q01196+Q13951; 0.74% of 220,000 active; inhibition, % at 20 µM;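 active = mean inhibition across duplicate retests at 20 µM reaching about 50%, limit read from the data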;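 note: 0% = DMSO wells and 100% = wells with excess untagged CBFb-SMMHC; inhibitors lower the FRET ratio by blocking Runt binding to CBFb-SMMHC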
# YIC counter: counter-screen for RanGTP-importin-beta inhibitors: YIC FRET probe. shares compounds with RanGTP-Impb inh. Purified YIC probe, intramolecular FRET ratio YFP/CFP. IC50, µM. 40% of 1,000 active. AID 435026;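 active = fitted half-maximal inhibitory concentration no more than tenfold above the top dose tested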
# * marks the source's active call; other numbers are inactive results; ? = inconclusive; . = no result shown.
SMILES,RanGTP-Impb inh,Tb hexokinase,Hck Nef HTS,Runt-CBFb FRET,p97 inhibitor,Runt-SMMHC FRET,YIC counter
CSc1ccc(CCNC(=O)c2cccc3c2C(=O)N(C2CCCCC2)C3)cc1,-2,.,.,.,.,.,.
CCOC(=O)N1CCN(c2nc3ccccc3nc2C(C#N)C(=O)NCCc2ccccc2)CC1 (stereo unspecified),-8,-7,-4,-19,-4,-108,.
CC1=C(C)CC(C(=O)NCc2c(F)cccc2Cl)C(C(=O)O)C1 (stereo unspecified),1,.,.,.,.,.,.
Cc1cc(=O)oc2c(CN3CCN(CCO)CC3)c(O)ccc12,0,.,.,.,.,.,.
Cc1ccc(C)c(NC(=O)CCN2CCN(c3ccccc3F)CC2)c1,-2,.,.,.,.,.,.
Fc1ccc(N/N=C/C=C/c2ccccc2)c(F)c1,20*,0,3,1,4,1,>50
Cc1nc(N2CCC(C)CC2)c2c(C)c(C(=O)Nc3ccccc3C(F)(F)F)sc2n1,?,24,-4,-8,1,-7,.
CCOC(=O)/C(C#N)=C/c1ccc(N2CCN(C)CC2)cc1,20*,-22,29,10,2,35,16*
CCCNC(=O)c1c(NC(=O)C2COc3ccccc3O2)sc2c1CCCC2 (stereo unspecified),5,10,2,-2,-4,3,.
C/C(CCC1CC(C)OC1=O)=N\NC(N)=S (stereo unspecified),-4,0,-3,-1,-3,-1,.
COc1ccc(Cn2c(-c3ccc(OC)cc3)nc3c(c(=O)c4ccccc4n3C)c2=O)cc1,6,-7,3,-5,6,-2,.
CC/C(=N\NC(=O)CSc1ncccn1)c1ccc2c(c1)OCCO2,-3,5,3,-1,4,4,.
Cc1cc(C)n(CC(=O)N/N=C/c2cccc([N+](=O)[O-])c2)n1,1,-1,4,2,5,-4,.
CCCn1nc(NC(=O)CC(C)C)c2cc3cccc(C)c3nc21,20*,.,.,.,.,.,32*
O=C(c1cc(COc2ccc(F)cc2Cl)on1)N1CCCC(c2ccccc2)C1 (stereo unspecified),18*,13,26,-3,-8,2,>50
O=C(C[n+]1ccccc1)N/N=C/c1cc(Br)cc(Br)c1O,-3,.,.,.,.,.,.
Cc1ccc2nc(-c3ccccc3)c(CC(=O)O)c(C(=O)O)c2c1,4,-2,22,-2,2,1,.
COc1ccc(C2c3c(ncn(Cc4ccco4)c3=N)Oc3ccc4ccccc4c32)cc1 (stereo unspecified),71*,-5,4,1,3,0,>50
COc1ccc(-c2cc(C(F)(F)F)n3nc(N)nc3n2)cc1,27*,-35,38,26,-1,59*,21*
CN1CCN(C(=O)c2ccccc2Nc2ccc(SC(F)F)cc2)CC1,19*,-10,20,0,-4,2,>50
COc1cc2c(cc1OC)CN(Cc1cccs1)CC2,18*,-16,-4,6,5,7,>50
C=CCn1c(=O)c(C(=O)Nc2ccc(C)cc2)c(O)c2ccccc21,28*,.,.,.,.,.,>50
CN(C(=O)Cn1cnc2ccccc2c1=O)C1CCS(=O)(=O)C1 (stereo unspecified),4,.,.,.,.,.,.
N#CC1=C(N)Oc2cc3c(cc2C1c1ccc(Cl)cc1)OCO3 (stereo unspecified),29*,8,5,0,0,3,>50
CCOc1ccc(S(=O)(=O)NCc2ccc3c(c2)OCO3)cc1NC(C)=O,-2,.,.,.,.,.,.
SMILES,RanGTP-Impb inh,Tb hexokinase,Hck Nef HTS,Runt-CBFb FRET,p97 inhibitor,Runt-SMMHC FRET,YIC counter
Cc1cnc(=O)[nH]c1SCC(=O)c1ccc(F)cc1,16*,.,.,.,.,.,>50
O=C(NNc1c2ccccc2nc2ccccc12)C12CC3CC(CC(C3)C1)C2,24*,-4,23,11,7,9,>50
N#C/C(=C(/O)CSc1ccccn1)c1nc2ccccc2s1,21*,2,13,7,-3,-1,>50
Cc1ccc(C)c(NC(=S)N(C)CCc2ccccn2)c1,25*,27,-1,-2,4,-8,>50
O=c1c2ccccc2sc2ccc(C#CC3(O)CCCCC3)cc12,30*,.,.,.,.,.,22*
Cc1ccc(-n2c(O)c(C=Nc3ccc4c(c3)OCO4)c3ccccc3c2=O)cc1C,19*,-7,2,-2,-1,-314,28*
COC(=O)C1=CN(Cc2ccccc2)C=C(C(=O)OC)C1c1cc(F)ccc1F,24*,.,.,.,.,.,21*

# Bioassay records from PubChem.
